Test results reported in ChEMBL document CHEMBL5724801, “EUbOPEN Chemogenomics Library - Multiplex” (2024).
Several values for one entry are separate records, joined by “and”; a condition that tells them apart may be missing. Equal entries are not always repeated.

Tested on: Fibroblast
Test: Multiplex assay against human fibroblast
Assay type: toxicity, cell-based
How it was run: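 Imaging took place on a CQ1 microscope at 37°C and 5% CO2 once compound had been added to live cells stained at seeding with Hoechst33342, BioTracker Green Microtubule Cytoskeleton Dye, MitoTracker Red and Annexin V Alexa Fluor 680. CellPathfinder machine-learning gating classed cells as Hoechst high-intensity objects or normal cells, classed normal cells as having healthy, pyknosed or fragmented nuclei, and classed pyknosed cells as mitotic or apoptotic. Tubulin, mitochondrial-mass and membrane-permeability phenotypes are per cents of the healthy-nucleus cells.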

[1] = 12 h, 1 µM, compound concentration 1 uM
[2] = 12 h, 10 µM, compound concentration 10 uM
[3] = 24 h, 1 µM, compound concentration 1 uM
[4] = 24 h, 10 µM, compound concentration 10 uM
[5] = 48 h, 1 µM, compound concentration 1 uM
[6] = 48 h, 10 µM, compound concentration 10 uM

For `O=C(NCCO)c1cccc(-c2cc(Nc3ccc(OC(F)(F)F)cc3)ncn2)c1`, the “Population Apoptotic (%)” value [1] was 46% and 38%, the “Population Fragmented Nuclei (%)” value [1] was 16% and 29% and the “Population Healthy Nuclei (%)” value [1] was 60% and 46%. For the same molecule, the “Population Hoechst High Intensity Objects (%)” value [1] was 3% and 4%, the “Population Membrane Permeable-Phenotype (%)” value [1] was 1% and 10% and the “Population Mitochondria Different-Phenotype (%)” value [1] was 6% and 8%. The “Population Mitotic Cells (%)” value [1] was 53% and 61%, the “Population Normal (%)” value [1] was 96% and 95% and the “Population Pyknosed Nuclei (%)” value [1] was 24% and 23%. For the same molecule, the “Population Tubulin-Different-Phenotype (%)” value [1] was 33% and 46%, the “Total Cell Count” value [1] was 130 and 149 and the “Population Apoptotic (%)” value [2] was 37% and 40%. For the same molecule, the “Population Fragmented Nuclei (%)” value [2] was 17% and 22%, the “Population Healthy Nuclei (%)” value [2] was 59% and 36% and the “Population Hoechst High Intensity Objects (%)” value [2] was 5% and 10%. The “Population Membrane Permeable-Phenotype (%)” value [2] was 0% and 11%, the “Population Mitochondria Different-Phenotype (%)” value [2] was 13% and 11% and the “Population Mitotic Cells (%)” value [2] was 62% and 59%. For the same molecule, the “Population Normal (%)” value [2] was 94% and 89%, the “Population Pyknosed Nuclei (%)” value [2] was 22% and 40% and the “Population Tubulin-Different-Phenotype (%)” value [2] was 54% and 79%. For the same molecule, the “Total Cell Count” value [2] was 185 and 192, the “Population Apoptotic (%)” value [3] was 56% and 52% and the “Population Fragmented Nuclei (%)” value [3] was 16% and 24%. The “Population Healthy Nuclei (%)” value [3] was 60% and 50%, the “Population Hoechst High Intensity Objects (%)” value [3] was 1% and 2% and the “Population Membrane Permeable-Phenotype (%)” value [3] was 2% and 5%. For the same molecule, the “Population Mitochondria Different-Phenotype (%)” value [3] was 4% and 5%, the “Population Mitotic Cells (%)” value [3] was 43% and 47% and the “Population Normal (%)” value [3] was 98% and 97%. The “Population Pyknosed Nuclei (%)” value [3] was 22% and 25%, the “Population Tubulin-Different-Phenotype (%)” value [3] was 33% and 42% and the “Total Cell Count” value [3] was 135 and 139. The “Population Apoptotic (%)” value [4] was 50% and 41%, the “Population Fragmented Nuclei (%)” value [4] was 14% and 30% and the “Population Healthy Nuclei (%)” value [4] was 61% and 36%. For the same molecule, the “Population Hoechst High Intensity Objects (%)” value [4] was 11% and 7%, the “Population Membrane Permeable-Phenotype (%)” value [4] was 1% and 10% and the “Population Mitochondria Different-Phenotype (%)” value [4] was 21% and 25%. For the same molecule, the “Population Mitotic Cells (%)” value [4] was 50% and 58%, the “Population Normal (%)” value [4] was 88% and 92% and the “Population Pyknosed Nuclei (%)” value [4] was 24% and 32%. The “Population Tubulin-Different-Phenotype (%)” value [4] was 53% and 84%, the “Total Cell Count” value [4] was 175 and 187 and the “Population Apoptotic (%)” value [5] was 82% and 45%. The “Population Fragmented Nuclei (%)” value [5] was 21% and 31%, the “Population Healthy Nuclei (%)” value [5] was 65% and 53% and the “Population Hoechst High Intensity Objects (%)” value [5] was 1%. The “Population Membrane Permeable-Phenotype (%)” value [5] was 3% and 6%, the “Population Mitochondria Different-Phenotype (%)” value [5] was 1% and 4% and the “Population Normal (%)” value [5] was 98%. The “Population Pyknosed Nuclei (%)” value [5] was 13% and 14%, the “Population Tubulin-Different-Phenotype (%)” value [5] was 28% and 38% and the “Total Cell Count” value [5] was 130 and 156. The “Population Apoptotic (%)” value [6] was 70% and 76%, the “Population Fragmented Nuclei (%)” value [6] was 35% and 40% and the “Population Healthy Nuclei (%)” value [6] was 51% and 47%. For the same molecule, the “Population Hoechst High Intensity Objects (%)” value [6] was 13% and 6%, the “Population Membrane Permeable-Phenotype (%)” value [6] was 0% and 13% and the “Population Mitochondria Different-Phenotype (%)” value [6] was 26% and 19%. For the same molecule, the “Population Mitotic Cells (%)” value [6] was 30% and 23%, the “Population Normal (%)” value [6] was 86% and 93% and the “Population Pyknosed Nuclei (%)” value [6] was 13% and 11%. For the same molecule, the “Population Tubulin-Different-Phenotype (%)” value [6] was 64% and 86% and the “Total Cell Count” value [6] was 170 and 198.

With `Cc1onc(-c2ccccc2Cl)c1C(=O)N(C)c1ccc(Cl)cc1` the “Population Apoptotic (%)” value [1] was 60% and 35%, the “Population Fragmented Nuclei (%)” value [1] was 17% and 22% and the “Population Healthy Nuclei (%)” value [1] was 68% and 50%. The “Population Hoechst High Intensity Objects (%)” value [1] was 7% and 9%, the “Population Membrane Permeable-Phenotype (%)” value [1] was 0% and 6% and the “Population Mitochondria Different-Phenotype (%)” value [1] was 7% and 8%. The “Population Mitotic Cells (%)” value [1] was 39% and 65%, the “Population Normal (%)” value [1] was 92% and 90% and the “Population Pyknosed Nuclei (%)” value [1] was 13% and 27%. For the same molecule, the “Population Tubulin-Different-Phenotype (%)” value [1] was 23% and 63%, the “Total Cell Count” value [1] was 178 and 161 and the “Population Apoptotic (%)” value [2] was 36% and 37%. For the same molecule, the “Population Fragmented Nuclei (%)” value [2] was 16% and 24%, the “Population Healthy Nuclei (%)” value [2] was 70% and 48% and the “Population Hoechst High Intensity Objects (%)” value [2] was 2% and 3%. The “Population Membrane Permeable-Phenotype (%)” value [2] was 2% and 5%, the “Population Mitochondria Different-Phenotype (%)” value [2] was 6% and 11% and the “Population Mitotic Cells (%)” value [2] was 63% and 62%. For the same molecule, the “Population Normal (%)” value [2] was 97% and 96%, the “Population Pyknosed Nuclei (%)” value [2] was 13% and 27% and the “Population Tubulin-Different-Phenotype (%)” value [2] was 29% and 64%. For the same molecule, the “Total Cell Count” value [2] was 144 and 151, the “Population Apoptotic (%)” value [3] was 44% and 39% and the “Population Fragmented Nuclei (%)” value [3] was 18% and 22%. For the same molecule, the “Population Healthy Nuclei (%)” value [3] was 65% and 54%, the “Population Hoechst High Intensity Objects (%)” value [3] was 7% and 12% and the “Population Membrane Permeable-Phenotype (%)” value [3] was 0% and 8%. For the same molecule, the “Population Mitochondria Different-Phenotype (%)” value [3] was 1% and 4%, the “Population Mitotic Cells (%)” value [3] was 55% and 60% and the “Population Normal (%)” value [3] was 92% and 87%. For the same molecule, the “Population Pyknosed Nuclei (%)” value [3] was 16% and 23%, the “Total Cell Count” value [3] was 178 and 182 and the “Population Apoptotic (%)” value [4] was 20% and 54%. For the same molecule, the “Population Fragmented Nuclei (%)” value [4] was 16% and 21%, the “Population Healthy Nuclei (%)” value [4] was 76% and 55% and the “Population Hoechst High Intensity Objects (%)” value [4] was 2% and 4%. The “Population Membrane Permeable-Phenotype (%)” value [4] was 1% and 6%, the “Population Mitochondria Different-Phenotype (%)” value [4] was 4% and 6% and the “Population Mitotic Cells (%)” value [4] was 80% and 45%. For the same molecule, the “Population Normal (%)” value [4] was 97% and 95%, the “Population Tubulin-Different-Phenotype (%)” value [4] was 32% and 59% and the “Total Cell Count” value [4] was 134 and 149. The “Population Apoptotic (%)” value [5] was 76% and 48%, the “Population Fragmented Nuclei (%)” value [5] was 26% and 28% and the “Population Healthy Nuclei (%)” value [5] was 62% and 54%. The “Population Hoechst High Intensity Objects (%)” value [5] was 9% and 11%, the “Population Membrane Permeable-Phenotype (%)” value [5] was 0% and 10% and the “Population Mitochondria Different-Phenotype (%)” value [5] was 1% and 6%. The “Population Mitotic Cells (%)” value [5] was 23% and 51%, the “Population Normal (%)” value [5] was 90% and 88% and the “Population Pyknosed Nuclei (%)” value [5] was 10% and 17%. The “Population Tubulin-Different-Phenotype (%)” value [5] was 22% and 51%, the “Total Cell Count” value [5] was 185 and 188 and the “Population Apoptotic (%)” value [6] was 44% and 65%. The “Population Fragmented Nuclei (%)” value [6] was 25% and 31%, the “Population Healthy Nuclei (%)” value [6] was 68% and 55% and the “Population Hoechst High Intensity Objects (%)” value [6] was 4% and 1%. The “Population Membrane Permeable-Phenotype (%)” value [6] was 0% and 8%, the “Population Mitochondria Different-Phenotype (%)” value [6] was 3% and 6% and the “Population Mitotic Cells (%)” value [6] was 55% and 35%. For the same molecule, the “Population Normal (%)” value [6] was 95% and 98%, the “Population Pyknosed Nuclei (%)” value [6] was 6% and 12% and the “Population Tubulin-Different-Phenotype (%)” value [6] was 34% and 53%. The “Total Cell Count” value [6] was 141 and 166.
